Screening results deposited in PubChem BioAssay by Johns Hopkins Ion Channel Center.
Rows were chosen to be rich in hits. Some 3.7% of all compounds tested hit in one or more screens of this group.
KCNK3 inh: human KCNK3 channel inhibitors, primary screen, CHO cells, FluxOR thallium flux, B-score; B-score at 10 µM; FluxOR fluorescence; stronger effect = lower value; Potassium channel subfamily K member 3 (Homo sapiens), O14649; 340,000 compounds, 0.84% hits;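 active = B-score under library mean minus 4 SD, starting fluorescence ratio at most library mean plus 5 SD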;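 also: more negative B-score means stronger inhibition of thallium flux through KCNK3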
KCNQ1 block: inhibitors of human KCNQ1 channel, primary screen, cell-based, thallium flux, high-throughput | CHO-K1 KCNQ1, FluxOR thallium flux fluorescence; stronger effect = higher value | B-score at 10 µM | 310,000 compounds, 1.3% hits | AID 2642, 2010;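 active = compounds whose thallium flux B-score, printed positive for inhibition, exceeds three library SD while starting fluorescence stays within three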;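 also: channel opened by potassium depolarization with thallium stimulus after 20 min compound exposure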
Target sequence (P51787 whole entry, looked up): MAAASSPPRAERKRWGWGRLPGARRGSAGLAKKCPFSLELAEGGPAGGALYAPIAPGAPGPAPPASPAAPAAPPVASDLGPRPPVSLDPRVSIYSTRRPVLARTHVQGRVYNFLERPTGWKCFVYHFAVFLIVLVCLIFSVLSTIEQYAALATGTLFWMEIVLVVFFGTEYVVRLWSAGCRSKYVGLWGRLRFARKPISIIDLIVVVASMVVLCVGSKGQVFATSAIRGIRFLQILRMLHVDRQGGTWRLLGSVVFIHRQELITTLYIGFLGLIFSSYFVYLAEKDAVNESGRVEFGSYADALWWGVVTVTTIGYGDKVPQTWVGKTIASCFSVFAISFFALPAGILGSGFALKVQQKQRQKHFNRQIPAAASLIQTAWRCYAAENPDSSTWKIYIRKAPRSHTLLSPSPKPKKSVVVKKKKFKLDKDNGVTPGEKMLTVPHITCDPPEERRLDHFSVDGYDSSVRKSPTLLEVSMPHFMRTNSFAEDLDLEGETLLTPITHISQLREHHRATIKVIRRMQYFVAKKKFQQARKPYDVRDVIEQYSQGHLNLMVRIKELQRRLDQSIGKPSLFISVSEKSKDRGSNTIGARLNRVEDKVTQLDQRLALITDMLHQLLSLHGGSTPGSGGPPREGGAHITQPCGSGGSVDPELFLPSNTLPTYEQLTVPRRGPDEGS
hERG rescue: hERG rescue from dofetilide block, primary screen, cell-based, CHO-hERG, FluxOR thallium flux, dofetilide IC70. Voltage-gated inwardly rectifying potassium channel KCNH2 (Homo sapiens), Q12809. dofetilide IC70 present. activation (rescue from dofetilide block), less the hit threshold, % at 10 µM. 310,000 compounds, 0.51% hits;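 active = activation above the mean of controls blocked by dofetilide plus 5 SD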;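 also: thallium influx through hERG after potassium depolarization seen as dye fluorescence rise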
KCNQ1 pot: potentiators or activators of KCNQ1 channel, primary screen, cell-based, thallium flux, high-throughput; 310,000 compounds, 0.35% hits; B-score at 10 µM; CHO-K1 KCNQ1, thallium flux FluxOR fluorescence; stronger effect = higher value; AID 2648, 2010;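 active = fluorescence ratio B-score, a plate-corrected score, at least three library SD, with initial intensity B-score within 5 SD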
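Doses: Single concentration per compound, DMSO matched to controls | Test system: KCNQ1-transfected CHO-K1 cells | Timing: 90 min dye loading and 20 min compound exposure, both at room temperature | Measured by: Kinetic FluxOR thallium fluorescence, 10-s 1-Hz baseline, 110-s post-stimulus read | Medium: Assay buffer with matched DMSO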
Kir21 inh: inhibitors of mouse Kir2.1 inward-rectifier potassium channel; HEK293-Kir2.1, FluxOR thallium flux fluorescence; stronger effect = lower value; B-score at 10 µM; AID 1672, 2009; 310,000 compounds, 0.85% hits;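 active = fluorescence ratio B-score at or below minus 3 SD of library scores, with starting-brightness B-score within 2 SD, cut at about -4.2 in these data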;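 also: channel flux triggered by added potassium and thallium sulfate stimulus; B-score of peak minus minimum fluorescence over baseline after thallium stimulus; more negative B-score means stronger Kir2.1 block with less thallium influx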
KCNK9 block: KCNK9 potassium channel inhibitors, primary screen, HEK293 cells, thallium flux; FluxOR thallium flux fluorescence; stronger effect = lower value; 310,000 compounds, 1.2% hits; B-score at 10 µM; Potassium channel subfamily K member 9 (Homo sapiens), Q9NPC2;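 active = ratio B-score over 3 SD below the library mean, with starting fluorescence within 5 SD of its mean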;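 also: negative B-score means less thallium flux so channel inhibition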
KCNK9 block conf: KCNK9 potassium channel inhibitors, confirmation, HEK293 cells, thallium flux, duplicate; FluxOR thallium flux fluorescence; AID 492992, 2010; inhibition, % at 10 µM; shares compounds with KCNK9 block; 4,900 compounds, 43% hits;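 active = thallium signal inhibited by more than 5 SD of the compound-free buffer control wells, on both duplicate plates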
Kir2-1 spec: mouse Kir2.1 channel inhibition, confirmation, selectivity assay for KCNK9 modulator project, cell-based, HEK293, thallium flux. Kir2.1 cells, FluxOR thallium flux fluorescence. inhibition, % at 10 µM. AID 492993, 2010. 4,900 compounds, 4% hits. shares compounds with KCNK9 block;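 active = thallium signal drop more than 5 SD beyond the mean of the no-compound control wells, seen in both duplicate plates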;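 also: signal is fluorescence rise after thallium addition divided by baseline fluorescence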
KCNK9 uninduced: thallium flux in non-induced HEK293 cells, confirmation, counter-screen for KCNK9 inhibitor project, cell-based, second counter screen, non-induced KCNK9-HEK293; shares compounds with KCNK9 block; FluxOR thallium flux; inhibition, % at 10 µM; 4,900 compounds, 40% hits; AID 492997, 2010;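 active = thallium signal drop beyond 5 SD of the untreated control mean, on both duplicate plates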
Each line names hits and unclear results; the compound was inactive in the other large screens (follow-up assays come after a bar, where shown).

CC(NCC(=O)Nc1cc(S(=O)(=O)N2CCCCCC2)ccc1Cl)c1ccccc1 (configuration not stated)	none | KCNK9 block conf inactive | Kir2-1 spec inactive | KCNK9 uninduced inactive
CCN(C(=O)CSc1nc2cc(Cl)ccc2c(=O)n1Cc1ccco1)C1CCS(=O)(=O)C1 (configuration not stated)	KCNK9 block -10 | KCNK9 block conf inactive | Kir2-1 spec inactive | KCNK9 uninduced inactive
Cc1[nH]c2ccccc2c1CC#N	none
CCCn1c(SCC(=O)NC2CCCC2)nnc1-c1cccnc1	none
CC(Cl)C(=O)N1c2ccccc2CCc2ccccc21 (configuration not stated)	none
CCC1(C)Cc2ccccc2-c2nc(NN)[nH]c(=O)c21 (configuration not stated)	none
Cn1c(=O)c2c(nc3n2CC(COc2ccccc2)O3)n(C)c1=O (configuration not stated)	none
CCCCC(=O)N(c1ccc(C(=O)O)cc1)c1nc(-c2ccc(Cl)cc2)c(CC)s1	none | KCNK9 block conf inactive | Kir2-1 spec inactive | KCNK9 uninduced inactive
CCCC(C)c1nnc(NC(=O)CCS(=O)(=O)c2ccccc2)s1 (configuration not stated)	none | KCNK9 block conf inactive | Kir2-1 spec inactive | KCNK9 uninduced inactive
S=C(NCc1ccco1)NCC1CCCO1 (configuration not stated)	none
O=S1(=O)N(Cc2ccccc2F)CCCN1Cc1c(F)cccc1Cl	KCNK9 block -14.5 | KCNK9 block conf 67.5% | Kir2-1 spec inactive | KCNK9 uninduced 34.0%
Cc1ccc(N(CC(=O)NC2CCCCC2)S(=O)(=O)c2c(C)noc2C)cc1	none
Cc1ccc(CN2CCN(/N=C/c3cccnc3)CC2)cc1	none
Cc1ccc(C)c(CN2C(=O)C3(OCCCO3)c3ccccc32)c1	none
O=C(OCC(=O)N1CCCc2ccccc21)c1cccc(C(F)(F)F)c1	none | KCNK9 block conf inactive | Kir2-1 spec inactive | KCNK9 uninduced inactive
Cn1c(=O)c2c(ncn2CC(=O)OCC(=O)Nc2sccc2C(N)=O)n(C)c1=O	none
CSc1cccc(NC(=S)N2CCC(c3ccccc3)C2)c1 (configuration not stated)	none | KCNK9 block conf inactive | Kir2-1 spec inactive | KCNK9 uninduced inactive
CC(C)CCNC(=O)c1c(CSc2ccccc2)noc1C(=O)NCc1ccccc1	none | KCNK9 block conf inactive | Kir2-1 spec inactive | KCNK9 uninduced inactive
CCN1/C(=C/c2ccc3cc(C)ccc3[n+]2CC)Sc2cc(C)c(C)cc21	none (no result: KCNQ1 block, hERG rescue, KCNQ1 pot, Kir21 inh, KCNK9 block)
C(#Cc1ccccc1)CN1CCN(c2ccccn2)CC1	none | KCNK9 block conf inactive | Kir2-1 spec inactive | KCNK9 uninduced inactive
Cn1nc(C(C)(C)C)cc1NC(=O)Nc1ccc(F)cc1F	none
O=C(c1cc2nc(-c3ccccc3)cc(C(F)(F)F)n2n1)N1CCOCC1	none
COc1ccc(CCNC(=O)C2CC(c3cc(C(F)(F)F)cc(C(F)(F)F)c3)=NO2)cc1 (configuration not stated)	none
COc1ccc(CC(C)NCC(O)c2ccc(O)c(NC=O)c2)cc1 (configuration not stated)	none (no result: KCNQ1 block, hERG rescue, KCNQ1 pot, Kir21 inh, KCNK9 block)
Cc1cc(C)n(-c2ccc(Cl)c(C(=O)Nc3cc(C(F)(F)F)ccc3Cl)n2)n1	none
Cc1ccc(C2CC(c3ccccc3)=NN2c2ccccc2)o1 (configuration not stated)	KCNQ1 block 8, KCNK9 block -9.09 | KCNK9 block conf 41.0% | Kir2-1 spec inactive | KCNK9 uninduced 29.5%
CC(C)N(Cc1ccccc1)C(=S)Nc1ccccc1F	none
CC1CC(C)CN(C(=O)CSc2nc(Cc3cccs3)nc3ccccc23)C1 (configuration not stated)	none | KCNK9 block conf inactive | Kir2-1 spec inactive | KCNK9 uninduced 24.5%
COC(=O)[C@@]1(C)[C@H]2C(=O)N(C)C(=O)[C@H]2[C@H]2CN=C(SCc3ccc(C#N)cc3)N21	none (no result: KCNQ1 block, hERG rescue, KCNQ1 pot, Kir21 inh, KCNK9 block)
O=C(c1ccccc1)c1ccc2nc(N3CCN(C(=O)c4ccco4)CC3)c3nncn3c2c1	none
CC1CCCN(S(=O)(=O)c2ccc(NC(=O)CCN3C(=O)c4ccccc4C3=O)cc2)C1 (configuration not stated)	none
Cc1nc2ccccc2nc1N1CCCCC1	none (no result: KCNQ1 block, hERG rescue, KCNQ1 pot, Kir21 inh, KCNK9 block)
CCNc1c2c3c(cccc3n(C)c1=O)C(=O)c1ccccc1-2	none (no result: KCNK3 inh)
O=C(c1cccc(S(=O)(=O)N2CCCCC2)c1)N(CCc1ccccc1)Cc1ccccc1	KCNQ1 block 6, KCNK9 block -16 | KCNK9 block conf 62% | Kir2-1 spec inactive | KCNK9 uninduced 36%
COc1ccc(OC)c(NC(=O)CSCc2cnn(-c3ccccc3)c2-n2cccc2)c1	Kir21 inh -4.3 | KCNK9 block conf inactive | Kir2-1 spec inactive | KCNK9 uninduced 29%
COC(=O)C(Cc1ccc(OC(=O)c2ccc(C(F)(F)F)cc2)cc1)N1Cc2ccccc2C1=O (configuration not stated)	KCNQ1 block 6 | KCNK9 block conf inactive | Kir2-1 spec inactive | KCNK9 uninduced inactive
Cc1nc(C(=O)N2CCc3c([nH]c4ccccc34)C2c2cc(F)ccc2F)cs1 (configuration not stated)	KCNK9 block -10 | KCNK9 block conf 46% | Kir2-1 spec inactive | KCNK9 uninduced 31%
C=CCn1c(SCc2cc(C(C)=O)ccc2OCC)nc2ccccc2c1=O	KCNK9 block -13 | KCNK9 block conf 66% | Kir2-1 spec inactive | KCNK9 uninduced 43%
CN1C(=O)/C(=C\c2ccccc2F)Sc2ccc(C(=O)NC3CCN(Cc4ccccc4)CC3)cc21	none
O=C(CC(c1ccccc1)c1cc(Br)ccc1O)NCc1ccco1 (configuration not stated)	KCNK3 inh -11, KCNK9 block -11 | KCNK9 block conf 48% | Kir2-1 spec inactive | KCNK9 uninduced inactive
Cc1ccc(Nc2nc(N)nc(-c3oc4ccccc4c3C)n2)cc1	none
CCOc1ccc2c(c1)-c1c(ssc1=S)C(C)(C)N2C(=O)CSC1=NCCS1	KCNK9 block -13 | KCNK9 block conf 70% | Kir2-1 spec inactive | KCNK9 uninduced 34%
